Laboratory results reported in ChEMBL document CHEMBL1671740, “Increased temperature enhances the antimicrobial effects of daptomycin, vancomycin, tigecycline, fosfomycin, and cefamandole on staphylococcal biofilms” (2010).
Values after ≈ are worked out from the molar mass of the structure shown. Active and inactive are the calls of the source. The calls are words filed in the database; no cut-off is given here.

What was measured:
Staphylococcus aureus [1] = test: Antimicrobial activity against Staphylococcus aureus ATCC 29213 administered as powder at 45 degC after 24 hrs; assay type: functional; conditions: ATCC 29213, 24 h
In short: (§1)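 Antimicrobials, as powder or in solution as used for MIC testing, held at 45°C for 1 and 24 h in three independent experiments. MICs were then determined by the CLSI microtiter plate method in cation-adjusted Mueller-Hinton medium, with MHB containing 50 μg/ml calcium for daptomycin. Values are median (range) […] in mg/liter.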

[2] = test system: Staphylococcus epidermidis; test: Antimicrobial activity against Staphylococcus epidermidis DSM3269 by […]; assay type: functional
Staphylococcus [3] = test: Antimicrobial activity against coagulase-negative Staphylococcus isolated from human preoperative skin by […]; assay type: functional
Staphylococcus [4] = test: Antimicrobial activity against Staphylococcus isolates biofilms assessed as change in optical density ratio of biofilms at 1000 mg/litre at ambient temperature of 45 degC after 24 hrs relative to baseline; assay type: functional
In short: (§2)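 Static microtiter biofilms of 34 clinical S. aureus and CoNS isolates from orthopedic implant infections or preoperative skin, plus reference strains. Inoculum was McFarland 0.5 diluted 1:100 in calcium-supplemented MHB, grown 24 h at 35°C in ambient air. Established biofilms were exposed to drug for 24 h at 35, 40 or 45°C, then formalin-fixed and stained with 1% crystal violet for 5 min, and OD read at 550 nm in quadruplicate.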

Staphylococcus [5] = test: Antimicrobial activity against Staphylococcus isolates biofilms assessed as change in optical density ratio of biofilms at 250 mg/litre at ambient temperature of 40 degC after 24 hrs relative to baseline; assay type: functional; in short: as §2
Staphylococcus aureus [6] = test: Antimicrobial activity against Staphylococcus aureus ATCC 29213 by […]; assay type: functional
[7] = test system: Staphylococcus epidermidis; test: Antimicrobial activity against Staphylococcus epidermidis isolate KO8 isolated from healthy human skin by […]; assay type: functional
Staphylococcus [8] = test: Antimicrobial activity against Staphylococcus isolates biofilms assessed as change in optical density ratio of biofilms at 250 mg/litre at ambient temperature of 35 degC after 24 hrs relative to baseline; assay type: functional; in short: as §2
Staphylococcus aureus [9] = test: Antimicrobial activity against Staphylococcus aureus isolated from human prosthetic joint infection site by […]; assay type: functional
Staphylococcus aureus [10] = test: Antimicrobial activity against Staphylococcus aureus isolated from human preoperative skin by […]; assay type: functional
Staphylococcus [11] = test: Antimicrobial activity against Staphylococcus isolates biofilms assessed as change in optical density ratio of biofilms at 250 mg/litre at ambient temperature of 45 degC after 24 hrs relative to baseline; assay type: functional; in short: as §2
[12] = test system: Staphylococcus epidermidis; test: Antimicrobial activity against Staphylococcus epidermidis isolate OR1 treated in solution at 45 degC after 24 hrs; assay type: functional; conditions: isolate OR1, 24 h; in short: as §1
Staphylococcus [13] = test: Antimicrobial activity against coagulase-negative Staphylococcus isolated from human prosthetic joint infection site by […]; assay type: functional
Staphylococcus [14] = test: Antimicrobial activity against Staphylococcus isolates biofilms assessed as change in optical density ratio of biofilms at 1000 mg/litre at ambient temperature of 35 degC after 24 hrs relative to baseline; assay type: functional; in short: as §2
Staphylococcus [15] = test: Antimicrobial activity against Staphylococcus isolates biofilms assessed as change in optical density ratio of biofilms at 1000 mg/litre at ambient temperature of 40 degC after 24 hrs relative to baseline; assay type: functional; in short: as §2
Staphylococcus [16] = test: Antimicrobial activity against Staphylococcus isolates biofilms assessed as decrease in bacterial load at 100 mg/litre at ambient temperature of 35 degC after 24 hrs relative to baseline; assay type: functional
In short: (§3)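 24-h static biofilms of the staphylococcal isolates were exposed to drug for 24 h at 35, 40 or 45°C. Biofilms were not fixed but scraped off and resuspended in MHB, then serially diluted and 0.1 ml plated on blood agar, read after 48 h at 35°C in ambient air. Done in duplicate as mean log10 CFU/ml; log reduction was taken versus untreated biofilm.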

Staphylococcus [17] = test: Antimicrobial activity against Staphylococcus isolates biofilms assessed as change in optical density ratio of biofilms at 25 mg/litre at ambient temperature of 45 degC after 24 hrs relative to baseline; assay type: functional; in short: as §2
Staphylococcus [18] = test: Antimicrobial activity against Staphylococcus isolates biofilms assessed as change in optical density ratio of biofilms at 25 mg/litre at ambient temperature of 40 degC after 24 hrs relative to baseline; assay type: functional; in short: as §2
Staphylococcus [19] = test: Antimicrobial activity against Staphylococcus isolates biofilms assessed as change in optical density ratio of biofilms at 1 mg/litre at ambient temperature of 35 degC after 24 hrs relative to baseline; assay type: functional; in short: as §2
Staphylococcus [20] = test: Antimicrobial activity against Staphylococcus isolates biofilms assessed as change in optical density ratio of biofilms at 25 mg/litre at ambient temperature of 35 degC after 24 hrs relative to baseline; assay type: functional; in short: as §2
Staphylococcus [21] = test: Antimicrobial activity against Staphylococcus isolates biofilms assessed as change in optical density ratio of biofilms at 5 mg/litre at ambient temperature of 40 degC after 24 hrs relative to baseline; assay type: functional; in short: as §2
Staphylococcus [22] = test: Antimicrobial activity against Staphylococcus isolates biofilms assessed as change in optical density ratio of biofilms at 1 mg/litre at ambient temperature of 45 degC after 24 hrs relative to baseline; assay type: functional; in short: as §2
Staphylococcus [23] = test: Antimicrobial activity against Staphylococcus isolates biofilms assessed as change in optical density ratio of biofilms at 1 mg/litre at ambient temperature of 40 degC after 24 hrs relative to baseline; assay type: functional; in short: as §2
Staphylococcus [24] = test: Antimicrobial activity against Staphylococcus isolates biofilms assessed as decrease in bacterial load at 1 to 25 mg/litre at ambient temperature of 30 to 45 degC after 24 hrs relative to baseline; assay type: functional, organism-based; conditions: in the assay text read “35 to 45 degC” for “30 to 45 degC”; in short: as §3
Staphylococcus [25] = test: Antimicrobial activity against Staphylococcus isolates biofilms assessed as change in optical density ratio of biofilms at 5 mg/litre at ambient temperature of 35 degC after 24 hrs relative to baseline; assay type: functional; in short: as §2
Staphylococcus [26] = test: Antimicrobial activity against Staphylococcus isolates biofilms assessed as change in optical density ratio of biofilms at 5 mg/litre at ambient temperature of 45 degC after 24 hrs relative to baseline; assay type: functional; in short: as §2
Staphylococcus [27] = test: Antimicrobial activity against Staphylococcus isolates biofilms assessed as decrease in bacterial load at 5 to 100 mg/litre at ambient temperature of […] after 24 hrs relative to baseline; assay type: functional, organism-based
In short: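 Static 24-h biofilms of staphylococcal isolates (S. aureus, CoNS) and reference strains were grown at 35°C in calcium-supplemented MHB from a 1:100-diluted McFarland 0.5 inoculum. They were then exposed to drug at 5, 25 or 100 mg/liter for 24 h at 35, 40 or 45°C. Biofilms were scraped into MHB, serially diluted and plated on blood agar (35°C, 48 h), in duplicate, giving mean log10 CFU/ml against untreated.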

Compound	MIC (Staphylococcus aureus [1]) [µg/mL]	MIC [2] [µg/mL]	MIC (Staphylococcus [3]) [µg/mL]	MIC (Staphylococcus aureus [6]) [µg/mL]	MIC [7] [µg/mL]	MIC (Staphylococcus aureus [9]) [µg/mL]	MIC (Staphylococcus aureus [10]) [µg/mL]	MIC [12] [µg/mL]	MIC (Staphylococcus [13]) [µg/mL]	Activity (Staphylococcus [16])	other results
C[C@@H]1O[C@@H]1P(=O)(O)O [FOSFOMYCIN]	1 (≈ 7.24 µM)	1 (≈ 7.24 µM)	32 (≈ 232 µM)	4 (≈ 29 µM)	16 (≈ 116 µM)	4 (≈ 29 µM)	64 (≈ 464 µM)	32 (≈ 232 µM)	16 (≈ 116 µM)	inactive	Ratio (Staphylococcus [4]): 0.63; Ratio (Staphylococcus [5]): 0.75; Ratio (Staphylococcus [8]): 1.01; Ratio (Staphylococcus [11]): 0.69; Ratio (Staphylococcus [14]): 0.78; Ratio (Staphylococcus [15]): 0.65
CN(C)c1cc(NC(=O)CNC(C)(C)C)c(O)c2c1C[C@H]1C[C@H]3[C@H](N(C)C)C(O)=C(C(N)=O)C(=O)[C@@]3(O)C(O)=C1C2=O [TIGECYCLINE]	1 (≈ 1.71 µM)	0.5 (≈ 0.854 µM)	0.03 (≈ 0.0512 µM)	0.06 (≈ 0.102 µM)	0.125 (≈ 0.213 µM)	0.125 (≈ 0.213 µM)	0.06 (≈ 0.102 µM)	2 (≈ 3.41 µM)	0.06 (≈ 0.102 µM)	inactive	Ratio (Staphylococcus [17]): 1.32; Ratio (Staphylococcus [18]): 0.83; Ratio (Staphylococcus [19]): 0.98; Ratio (Staphylococcus [20]): 1.12; Ratio (Staphylococcus [21]): 1.1; Ratio (Staphylococcus [22]): 0.93; Ratio (Staphylococcus [23]): 1.31; Activity (Staphylococcus [24]): inactive; Ratio (Staphylococcus [25]): 0.99; Ratio (Staphylococcus [26]): 0.86
CN[C@H](CC(C)C)C(=O)N[C@H]1C(=O)N[C@@H](CC(N)=O)C(=O)N[C@H]2C(=O)N[C@H]3C(=O)N[C@H](C(=O)N[C@H](C(=O)O)c4cc(O)cc(O)c4-c4cc3ccc4O)[C@H](O)c3ccc(c(Cl)c3)Oc3cc2cc(c3O[C@@H]2O[C@H](CO)[C@@H](O)[C@H](O)[C@H]2O[C@H]2C[C@](C)(N)[C@H](O)[C@H](C)O2)Oc2ccc(cc2Cl)[C@H]1O [VANCOMYCIN]	0.5 (≈ 0.345 µM)	2 (≈ 1.38 µM)	0.75 (≈ 0.518 µM)	0.5 (≈ 0.345 µM)	1 (≈ 0.69 µM)	0.5 (≈ 0.345 µM)	0.5 (≈ 0.345 µM)	2 (≈ 1.38 µM)	2 (≈ 1.38 µM)	inactive	Activity (Staphylococcus [27]): inactive
